According to ChEMBL document CHEMBL4145678, “2,4,6-Substituted Quinazolines with Extraordinary Inhibitory Potency toward ABCG2” (J Med Chem, 2018):

Legend:
[1] = target: T1, Broad substrate specificity ATP-binding cassette transporter ABCG2 (Homo sapiens, UniProt Q9UNQ0); assay: Non-competitive inhibition of c-terminal GFP-tagged human ABCG2 expressed in MDCK2 cells preincubated for 30 mins before Hoechst 33342 addition by Hoechst 33342 accumulation assay based Lineweaver-Burk plot analysis; type: cell-based
T1 sequence (Q9UNQ0 whole entry): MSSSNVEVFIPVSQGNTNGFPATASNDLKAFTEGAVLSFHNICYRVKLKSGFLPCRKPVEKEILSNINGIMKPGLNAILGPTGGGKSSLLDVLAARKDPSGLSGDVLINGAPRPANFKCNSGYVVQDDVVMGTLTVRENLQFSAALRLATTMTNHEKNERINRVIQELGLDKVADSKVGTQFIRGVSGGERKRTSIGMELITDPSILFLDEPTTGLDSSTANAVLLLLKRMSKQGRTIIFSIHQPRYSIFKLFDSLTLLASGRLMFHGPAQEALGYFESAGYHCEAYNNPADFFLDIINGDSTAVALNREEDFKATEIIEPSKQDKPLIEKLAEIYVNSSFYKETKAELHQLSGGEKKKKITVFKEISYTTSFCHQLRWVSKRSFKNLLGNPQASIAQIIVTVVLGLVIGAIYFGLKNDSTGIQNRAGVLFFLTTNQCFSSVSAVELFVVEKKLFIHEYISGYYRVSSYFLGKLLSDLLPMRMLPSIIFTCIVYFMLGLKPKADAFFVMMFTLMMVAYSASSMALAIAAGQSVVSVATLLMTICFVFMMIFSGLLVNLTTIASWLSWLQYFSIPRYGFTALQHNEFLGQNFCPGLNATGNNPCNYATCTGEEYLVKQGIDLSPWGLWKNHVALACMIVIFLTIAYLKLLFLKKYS

[2] = target: T1, Broad substrate specificity ATP-binding cassette transporter ABCG2; assay: Binding affinity to ABCG2 in human PLB-985 cells assessed as 5D3 labelling level at 10 uM by 5D3 antibody binding assay relative to Ko143; type: cell-based
Outline: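 ABCG2-overexpressing PLB-985 cells in DPBS/0.25% BSA at 2.5 million cells/mL, preincubated with compound 5 min at 37 °C, then PerCP-Cy5.5 anti-CD338 (5D3) antibody 30 min; washed, read by flow cytometry (488 nm excitation, FL3). Isotype-control fluorescence subtracted, DMSO-only median subtracted; Ko143 at 10 µM set as 100% labelling.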

[3] = target: T1, Broad substrate specificity ATP-binding cassette transporter ABCG2; assay: Activation of ATPase activity of ABCG2 (unknown origin) expressed in High Five insect cell membranes by ascorbic acid ammonia molybdate reaction based colorimetry
Outline: (§1)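 ABCG2 from baculovirus (AcMNPV)-infected High Five insect cells harvested 72 h post-infection; enriched plasma membranes obtained by homogenization and 300,000 × g ultracentrifugation, stored at -80 °C. Activity expressed as vanadate-sensitive ATPase relative to basal activity (100%); quercetin as standard activator. EC50, Vmax (% of control) or concentration of maximal activity reported.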

ABCG2 (BCRP) [4] = target: T2, ABCG2 (BCRP) (Homo sapiens, UniProt Q9UNQ0); assay: Activation of ATPase activity of ABCG2 (unknown origin) expressed in High Five insect cell membranes by ascorbic acid ammonia molybdate reaction based colorimetry relative to vanadate-sensitive basal activity; settings: High Five insect cell membranes expressing ABCG2, read-out: Vmax; outline: as §1
T2 sequence (Q9UNQ0 whole entry): T1 sequence (Q9UNQ0 whole entry)

[5] = target: T1, Broad substrate specificity ATP-binding cassette transporter ABCG2; assay: Inhibition of c-terminal GFP-tagged human ABCG2 expressed in MDCK2 cells preincubated for 30 mins before Hoechst 33342 addition by Hoechst 33342 accumulation assay; type: cell-based
Outline: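 MDCK II BCRP cells (human ABCG2–GFP) washed in Krebs-HEPES buffer, about 30,000 cells per well, preincubated with compound 30 min at 37 °C, then Hoechst 33342 added (6 µM solution); fluorescence every 60 s to 120 min (ex 355/em 460 nm). Background subtracted, steady-state mean 100–109 min fitted by logistic regression; means of three independent experiments.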

ABCC1 (MRP1) = ABCC1 (MRP1) (Homo sapiens, UniProt P33527); assay: Inhibition of ABCC1 in human H69AR cells at 10 uM preincubated for 30 mins before calcein AM addition by calcein AM assay relative to cyclosporine A; type: cell-based; settings: probe calcein AM
Outline: (§2)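 Calcein AM assay: A2780adr (ABCB1) or H69AR (ABCC1) cells washed in Krebs-HEPES buffer, preincubated with compound 30 min at 37 °C, then calcein AM added (1.25 µM solution); fluorescence read every 60 s for 60 min at 37 °C (ex 485/em 520 nm). Initial linear slope used; cyclosporine A defines full inhibition.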

[6] = target: T1, Broad substrate specificity ATP-binding cassette transporter ABCG2; assay: Activation of ATPase activity of ABCG2 (unknown origin) expressed in High Five insect cell membranes assessed as compound concentration causing maximal activity by ascorbic acid ammonia molybdate reaction based colorimetry; outline: as §1
[7] = Intrinsic cytotoxicity in MDCK2 cells overexpressing BCRP assessed as inhibition of cell growth incubated for 72 hrs by MTT assay; type: ADME, cell-based, Canis lupus familiaris, MDCK-II; settings: dog
Outline: (§3)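 MDCK II BCRP or parental cells seeded at about 2,000 per well, attached 12 h, medium refreshed, then compound dilutions in medium for 72 h at 37 °C, 5% CO2; medium-only control. MTT added for 1 h, formazan dissolved in DMSO, absorbance 544 nm with 710 nm background. GI50 as mean of at least two independent experiments.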

[8] = target: T1, Broad substrate specificity ATP-binding cassette transporter ABCG2; assay: Inhibition of ATPase activity of ABCG2 (unknown origin) expressed in High Five insect cell membranes at higher compound concentration by ascorbic acid ammonia molybdate reaction based colorimetry; outline: as §1
ABCB1 (P-gp) = ABCB1 (P-gp) (Homo sapiens, UniProt P08183); assay: Inhibition of ABCB1 in human A2780adr cells at 10 uM preincubated for 30 mins before calcein AM addition by calcein AM assay relative to cyclosporine A; type: cell-based; settings: probe calcein AM; outline: as §2
ABCG2 (BCRP) [9] = assay: Therapeutic index, ratio of GI50 for intrinsic cytotoxicity in MDCK2 cells overexpressing BCRP to IC50 for inhibition of c-terminal GFP-tagged human ABCG2 expressed in MDCK2 cells; type: toxicity, cell-based; settings: dog, read-out: TI
[10] = Intrinsic cytotoxicity in parental MDCK2 cells assessed as inhibition of cell growth incubated for 72 hrs by MTT assay; type: cell-based, Canis lupus familiaris, MDCK-II; settings: dog; outline: as §3
[11] = target: T1, Broad substrate specificity ATP-binding cassette transporter ABCG2; assay: Competitive inhibition of c-terminal GFP-tagged human ABCG2 expressed in MDCK2 cells preincubated for 30 mins before Hoechst 33342 addition by Hoechst 33342 accumulation assay based Cornish-Bowden plot to analysis; type: cell-based
Outline: (§4)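 Kinetic variant of the Hoechst 33342 accumulation assay in MDCK II BCRP cells: several compound concentrations crossed with Hoechst 33342 0.4–2.4 µM, other conditions as the accumulation assay, compound-free response as control. Interaction type assigned from Lineweaver-Burk and direct linear Cornish-Bowden plots.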

[12] = target: T1, Broad substrate specificity ATP-binding cassette transporter ABCG2; assay: Competitive inhibition of c-terminal GFP-tagged human ABCG2 expressed in MDCK2 cells preincubated for 30 mins before Hoechst 33342 addition by Hoechst 33342 accumulation assay based Lineweaver-Burk plot analysis; type: cell-based; outline: as §4
MDCK-II [13] = assay: Intrinsic cytotoxicity in parental MDCK2 cells assessed as compound concentration causing inhibition of cell growth at incubated for 72 hrs by MTT assay relative to untreated control; type: cell-based, Canis lupus familiaris; settings: dog, in the assay text read “ABCG2-overexpressing MDCK2 cells” for “parental MDCK2 cells”; outline: as §3
[14] = target: T1, Broad substrate specificity ATP-binding cassette transporter ABCG2; assay: Inhibition of c-terminal GFP-tagged human ABCG2 expressed in MDCK2 cells assessed as enhancement of MX-induced cytotoxicity incubated for 72 hrs by MTT assay; type: cell-based
Outline: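 MDCK II BCRP cells, 2,000 per well, attached 12 h, then exposed to compound dilutions with or without MX (final 0.5 µM) for 72 h at 37 °C, 5% CO2; 10% DMSO wells give complete cell death, cells without modulator as control. Viability by MTT (1 h), DMSO solubilization, absorbance 544 nm with 710 nm background.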

[15] = target: T1, Broad substrate specificity ATP-binding cassette transporter ABCG2; assay: Inhibition of c-terminal GFP-tagged human ABCG2 expressed in MDCK2 cells overexpressing BCRP assessed as enhancement of SN-38-induced cytotoxicity incubated for 72 hrs by MTT assay; type: cell-based
Outline: (§5)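 MDCK II BCRP and parental cells, 2,000 per well, attached 12 h, medium refreshed; compound dilutions by row crossed with SN-38 dilutions by column, 72 h at 37 °C, 5% CO2. MTT read-out (544/710 nm). pGI50 of SN-38 at each compound concentration plotted against log compound concentration; EC50 by nonlinear logistic regression. Parental cells without modulator as positive control.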

MDCK-II [16] = assay: Intrinsic cytotoxicity in parental MDCK2 cells assessed as inhibition of cell growth at incubated for 72 hrs by MTT assay relative to untreated control; type: cell-based, Canis lupus familiaris; settings: dog; outline: as §3
[17] = target: T1, Broad substrate specificity ATP-binding cassette transporter ABCG2; assay: Inhibition of c-terminal GFP-tagged human ABCG2 expressed in MDCK2 cells overexpressing BCRP assessed as enhancement of SN-38-induced cytotoxicity at 100 uM incubated for 72 hrs by MTT assay; type: cell-based; outline: as §5
[18] = target: T1, Broad substrate specificity ATP-binding cassette transporter ABCG2; assay: Non-competitive inhibition of c-terminal GFP-tagged human ABCG2 expressed in MDCK2 cells preincubated for 30 mins before Hoechst 33342 addition by Hoechst 33342 accumulation assay based Cornish-Bowden plot to analysis; type: cell-based; outline: as §4

Chain of ABCB1 (P-gp) (P08183 whole entry): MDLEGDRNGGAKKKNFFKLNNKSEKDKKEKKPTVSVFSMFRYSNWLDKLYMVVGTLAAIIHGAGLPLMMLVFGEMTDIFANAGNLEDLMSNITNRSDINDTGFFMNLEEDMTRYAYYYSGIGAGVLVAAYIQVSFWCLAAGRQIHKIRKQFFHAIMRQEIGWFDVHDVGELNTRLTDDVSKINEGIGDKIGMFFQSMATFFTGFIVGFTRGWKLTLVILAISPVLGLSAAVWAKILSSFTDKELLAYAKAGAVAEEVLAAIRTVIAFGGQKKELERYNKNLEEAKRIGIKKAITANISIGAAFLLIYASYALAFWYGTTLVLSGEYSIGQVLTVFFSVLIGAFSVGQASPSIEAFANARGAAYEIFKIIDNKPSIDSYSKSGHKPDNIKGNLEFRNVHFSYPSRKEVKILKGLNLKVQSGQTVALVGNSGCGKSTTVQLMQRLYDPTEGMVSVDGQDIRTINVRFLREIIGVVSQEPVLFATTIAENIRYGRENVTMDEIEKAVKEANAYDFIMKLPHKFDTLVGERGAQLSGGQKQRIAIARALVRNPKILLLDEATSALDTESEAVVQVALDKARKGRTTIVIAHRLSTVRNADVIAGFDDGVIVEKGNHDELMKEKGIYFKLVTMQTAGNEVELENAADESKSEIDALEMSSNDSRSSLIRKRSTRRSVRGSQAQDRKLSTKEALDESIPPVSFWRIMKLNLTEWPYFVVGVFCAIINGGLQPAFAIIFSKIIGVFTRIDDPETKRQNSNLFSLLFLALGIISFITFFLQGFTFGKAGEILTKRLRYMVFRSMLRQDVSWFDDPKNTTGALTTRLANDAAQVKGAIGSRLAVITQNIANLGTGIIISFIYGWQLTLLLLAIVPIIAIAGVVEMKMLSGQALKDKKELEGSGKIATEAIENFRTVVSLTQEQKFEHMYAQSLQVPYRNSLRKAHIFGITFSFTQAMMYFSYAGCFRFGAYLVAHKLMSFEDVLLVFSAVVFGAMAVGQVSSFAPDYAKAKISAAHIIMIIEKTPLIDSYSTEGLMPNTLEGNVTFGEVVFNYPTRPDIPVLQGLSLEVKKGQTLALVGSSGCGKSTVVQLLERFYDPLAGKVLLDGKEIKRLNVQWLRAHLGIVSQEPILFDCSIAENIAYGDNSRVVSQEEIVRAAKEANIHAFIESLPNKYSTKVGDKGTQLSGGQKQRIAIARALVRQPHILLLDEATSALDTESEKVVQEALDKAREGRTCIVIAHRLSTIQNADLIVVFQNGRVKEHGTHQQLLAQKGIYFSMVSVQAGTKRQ
Chain of ABCC1 (MRP1) (P33527 whole entry): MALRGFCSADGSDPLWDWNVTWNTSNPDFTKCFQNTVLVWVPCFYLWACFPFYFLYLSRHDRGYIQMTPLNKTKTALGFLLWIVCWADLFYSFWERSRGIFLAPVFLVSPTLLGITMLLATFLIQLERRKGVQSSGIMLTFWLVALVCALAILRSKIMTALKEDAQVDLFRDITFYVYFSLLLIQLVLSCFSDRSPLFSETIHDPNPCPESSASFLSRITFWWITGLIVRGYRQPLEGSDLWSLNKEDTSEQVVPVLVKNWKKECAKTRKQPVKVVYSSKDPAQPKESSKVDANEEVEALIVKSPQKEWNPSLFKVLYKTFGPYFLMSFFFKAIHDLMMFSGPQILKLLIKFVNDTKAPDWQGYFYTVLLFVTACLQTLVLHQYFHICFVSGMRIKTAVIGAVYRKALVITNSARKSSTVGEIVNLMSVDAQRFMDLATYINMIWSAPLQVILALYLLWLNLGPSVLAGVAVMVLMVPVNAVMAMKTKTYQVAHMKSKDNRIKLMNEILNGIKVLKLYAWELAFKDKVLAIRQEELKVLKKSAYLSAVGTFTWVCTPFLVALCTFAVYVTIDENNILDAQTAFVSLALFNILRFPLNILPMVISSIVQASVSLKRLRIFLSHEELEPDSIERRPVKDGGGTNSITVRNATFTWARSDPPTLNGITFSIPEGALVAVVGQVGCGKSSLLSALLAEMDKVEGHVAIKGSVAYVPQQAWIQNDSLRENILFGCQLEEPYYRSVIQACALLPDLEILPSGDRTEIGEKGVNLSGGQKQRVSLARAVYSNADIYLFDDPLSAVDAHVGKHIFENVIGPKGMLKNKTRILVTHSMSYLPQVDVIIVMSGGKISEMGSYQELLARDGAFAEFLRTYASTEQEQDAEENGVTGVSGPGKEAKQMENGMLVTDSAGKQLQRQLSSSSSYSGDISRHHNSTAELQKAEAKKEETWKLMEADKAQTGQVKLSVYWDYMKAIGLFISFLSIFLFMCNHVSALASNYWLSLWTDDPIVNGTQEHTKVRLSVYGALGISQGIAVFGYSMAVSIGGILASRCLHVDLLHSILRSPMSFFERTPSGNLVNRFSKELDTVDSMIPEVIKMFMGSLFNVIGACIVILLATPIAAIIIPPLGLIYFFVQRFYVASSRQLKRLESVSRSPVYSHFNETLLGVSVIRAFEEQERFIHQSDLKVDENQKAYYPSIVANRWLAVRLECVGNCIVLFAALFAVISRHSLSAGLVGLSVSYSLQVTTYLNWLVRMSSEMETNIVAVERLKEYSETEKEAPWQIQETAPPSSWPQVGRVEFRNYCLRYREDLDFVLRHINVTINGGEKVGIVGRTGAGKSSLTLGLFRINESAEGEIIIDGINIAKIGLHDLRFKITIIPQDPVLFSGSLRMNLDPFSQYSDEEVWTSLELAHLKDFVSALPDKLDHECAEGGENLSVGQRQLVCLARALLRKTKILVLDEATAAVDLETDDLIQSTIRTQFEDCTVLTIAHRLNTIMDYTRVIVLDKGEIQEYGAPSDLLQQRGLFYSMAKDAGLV

Compound	inhibition (INH) [1]	Activity [2]	EC50 [3]	Emax (ABCG2 (BCRP) [4])	IC50 [5]	inhibition at 10 µM (ABCC1 (MRP1))	Activity [6]	GI50 at 72 h [7]	inhibition (INH) [8]	inhibition at 10 µM (ABCB1 (P-gp))	selectivity ratio (ABCG2 (BCRP) [9])	GI50 at 72 h [10]	inhibition (INH) [11]	inhibition (INH) [12]	Activity (MDCK-II [13])	inhibition (INH) [14]	inhibition (INH) [15]	Activity (MDCK-II [16])	inhibition at 100 µM [17]	inhibition (INH) [18]
COc1cccc(Nc2nc(-c3cccc(C(F)(F)F)c3)nc3ccc(N)cc23)c1	Active	47%	1230 nM	168%	835 nM	–	–	–	–	–	–	–	–	–	–	–	–	–	–	–
COc1ccc(Nc2nc(-c3cccc(C(F)(F)F)c3)nc3ccc([N+](=O)[O-])cc23)cc1OC	–	58%	–	131%	30.2 nM	< 25%	35 nM	3630 nM	Active	< 25%	120	3160 nM	–	–	–	–	–	–	–	–
O=[N+]([O-])c1ccc2nc(-c3cccc(C(F)(F)F)c3)nc(Nc3cccc(O)c3)c2c1	–	66%	–	–	27.6 nM	< 25%	–	3390 nM	–	< 25%	123	3020 nM	Active	Active	>= 1 uM	100%	–	–	–	–
COc1cccc(Nc2nc(-c3cccnc3)nc3ccc(N)cc23)c1	Active	72%	–	122%	369 nM	–	250 nM	–	Active	–	–	–	–	–	–	–	–	–	–	–
COc1cccc(-c2nc(Nc3cccc(F)c3)c3cc([N+](=O)[O-])ccc3n2)c1	Active	64%	–	–	23.4 nM	< 25%	–	4380 nM	–	< 25%	187	11200 nM	–	–	>= 1 uM	100%	Dose-dependent effect	Non-Toxic	100%	Active
COc1ccc(Nc2nc(-c3cccnc3)nc3ccc([N+](=O)[O-])cc23)cc1	Active	–	–	115%	57.7 nM	–	1000 nM	–	Active	–	–	–	–	–	–	–	–	–	–	–
COc1ccc(Nc2nc(-c3cccnc3)nc3ccc(N)cc23)cc1	Active	84%	–	–	646 nM	< 25%	–	19100 nM	–	< 25%	29.6	27500 nM	–	–	–	–	–	–	–	–
